# Activity calls are given as the source filed them. The calls are words filed in the database; no cut-off is given here.
# How the values were obtained:
# A549 [1] = assay: Cytotoxicity against human A549 cells assessed as reduction in cell viability after 48 hrs by MTT assay; assay type: functional, cell-based; conditions: A549, 48 h
# How it was run: (§1)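 MTT viability assay. Stocks in DMSO were diluted into culture medium to final 1, 5, 10, 50 and 100 µg/mL, with DMSO below 1%. A549, MCF-7, SKOV3 and normal mouse fibroblast L929 were used, with etoposide as reference. Values are means of three experiments. L929 was also tested up to 200 µg/mL alongside cisplatin 50 µg/mL.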
# MCF7 [2] = assay: Cytotoxicity against human MCF7 cells assessed as reduction in cell viability after 48 hrs by MTT assay; assay type: functional, cell-based; conditions: MCF7, 48 h; how it was run: as §1
# SK-OV-3 [3] = assay: Cytotoxicity against human SKOV3 cells assessed as reduction in cell viability after 48 hrs by MTT assay; assay type: functional, cell-based; conditions: SK-OV-3, 48 h; how it was run: as §1
# MCF7 [4] = assay: Cell cycle arrest in human MCF7 cells assessed as accumulation at sub-G1 phase at 12 ug/ml after 48 hrs by RNase A/propidium iodide staining based FACScalibur flow cytometry (reference value: 0.66 %); assay type: functional
# How it was run: (§2)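 MCF-7 seeded at 25×10^4 cells/well, treated 24 h later with 12 µg/mL for 48 h; untreated control. Cells washed in cold PBS, fixed in 70% ethanol ≥3 h, RNase A 1 h at room temperature, then propidium iodide. Phase distribution (sub-G1, G1, S, G2/M) read by flow cytometry.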
# L929 [5] = assay: Cytotoxicity against mouse L929 cells assessed as […] cell viability after 48 hrs by MTT assay; assay type: cell-based; conditions: L929, 48 h; how it was run: as §1
# [6] = Hemolytic activity in human erythrocytes at 10 ug/ml after 1 hr relative to control; assay type: ADME, cell-based, Erythrocyte; conditions: read-out: Activity
# How it was run: (§3)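 Human erythrocytes; DMSO stock added 1:20 to diluted cells to give final 1, 5 and 10 µg/mL. DMSO served as negative control and Triton X-100 (2% v/v) as positive (100%) control. Percent hemolysis measured in three repeats, mean ± SD.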
# Erythrocyte = assay: Hemolytic activity in human erythrocytes at 1 to 5 ug/ml after 1 hr; assay type: ADME, cell-based; how it was run: as §3
# L929 [7] = assay: Genotoxicity in mouse L929 cells assessed as induction of DNA damage at 10 ug/ml incubated for 1 hr by alkaline comet assay; assay type: toxicity, cell-based; conditions: l929, 1 h
# How it was run: (§4)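 Alkaline comet assay in L929 seeded at 250000 cells/well and exposed for 1 h to 10 µg/mL; etoposide 0.5 µg/mL served as positive control and untreated cells as negative. Cells were embedded in low-melt agarose and lysed 1 h at 4 °C (2.5 M NaCl, 100 mM EDTA, 10 mM Tris, pH 10, 10% DMSO, 1% Triton X-100). DNA unwound 40 min at pH>13, electrophoresed 25 V/300 mA 20 min, neutralized, stained with ethidium bromide. Tail length, % tail DNA and tail moment scored; mean ± SEM.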
# [8] = (§5) Inhibition of sheep brain tubulin polymerization incubated for 15 mins in presence of GTP by turbidimetric method; design: species or system Ovis aries
# How it was run: (§6)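 Tubulin purified from sheep brain by three polymerization/depolymerization cycles. It was preincubated 15 min on ice with 0.5, 2, 10 or 20 µg/mL, then polymerization started with 1 mM GTP at 37 °C and followed by turbidity at 350 nm. IC50 was taken from area under the curve, with untreated control set as 100% polymerization. Colchicine served as reference.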
# Ovis aries [9] = species: Ovis aries; assay: as §5; how it was run: as §6
# MCF7 [10] = assay: Cell cycle arrest in human MCF7 cells assessed as accumulation at G1 phase at 12 ug/ml after 48 hrs by RNase A/propidium iodide staining based FACScalibur flow cytometry (reference value: 44.45 %); assay type: functional; how it was run: as §2
# MCF7 [11] = assay: Cell cycle arrest in human MCF7 cells assessed as accumulation at S phase at 12 ug/ml after 48 hrs by RNase A/propidium iodide staining based FACScalibur flow cytometry (reference value: 38.2 %); assay type: functional; how it was run: as §2
# MCF7 [12] = assay: Cell cycle arrest in human MCF7 cells assessed as accumulation at G2/M phase at 12 ug/ml after 48 hrs by RNase A/propidium iodide staining based FACScalibur flow cytometry (reference value: 16.69 %); assay type: functional; how it was run: as §2
# SK-OV-3 [13] = assay: Induction of apoptosis in human SKOV3 cells assessed as viable cells at 2 ug/ml after 48 hrs by AnnexinV-FITC/propidium iodide staining based FACScan flow cytometry analysis relative to control; assay type: functional; conditions: SK-OV-3, 48 h, read-out: Activity
# How it was run: (§7)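 SKOV3 seeded at 1×10^6 cells/well for 24 h, then given fresh medium containing 2 or 4 µg/mL for 48 h. Cells harvested by trypsinization, PBS-washed, stained with Annexin-V-FITC 15 min at room temperature, then PI 10 min. Flow cytometry with 488 nm excitation; quadrants were necrotic, late apoptotic, viable and early apoptotic.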
# SK-OV-3 [14] = assay: Induction of apoptosis in human SKOV3 cells assessed as early apoptotic cells at 2 ug/ml after 48 hrs by AnnexinV-FITC/propidium iodide staining based FACScan flow cytometry analysis relative to control; assay type: functional; how it was run: as §7
# SK-OV-3 [15] = assay: Induction of apoptosis in human SKOV3 cells assessed as late apoptotic cells at 2 ug/ml after 48 hrs by AnnexinV-FITC/propidium iodide staining based FACScan flow cytometry analysis relative to control; assay type: functional; how it was run: as §7
# SK-OV-3 [16] = assay: Induction of apoptosis in human SKOV3 cells assessed as necrotic cells at 2 ug/ml after 48 hrs by AnnexinV-FITC/propidium iodide staining based FACScan flow cytometry analysis relative to control; assay type: functional; how it was run: as §7
# SK-OV-3 [17] = assay: Induction of apoptosis in human SKOV3 cells assessed as viable cells at 4 ug/ml after 48 hrs by AnnexinV-FITC/propidium iodide staining based FACScan flow cytometry analysis relative to control; assay type: functional; conditions: SK-OV-3, 48 h, read-out: Activity; how it was run: as §7
# SK-OV-3 [18] = assay: Induction of apoptosis in human SKOV3 cells assessed as early apoptotic cells at 4 ug/ml after 48 hrs by AnnexinV-FITC/propidium iodide staining based FACScan flow cytometry analysis relative to control; assay type: functional; how it was run: as §7
# SK-OV-3 [19] = assay: Induction of apoptosis in human SKOV3 cells assessed as late apoptotic cells at 4 ug/ml after 48 hrs by AnnexinV-FITC/propidium iodide staining based FACScan flow cytometry analysis relative to control; assay type: functional; how it was run: as §7
# SK-OV-3 [20] = assay: Induction of apoptosis in human SKOV3 cells assessed as necrotic cells at 4 ug/ml after 48 hrs by AnnexinV-FITC/propidium iodide staining based FACScan flow cytometry analysis relative to control; assay type: functional; how it was run: as §7
# L929 [21] = assay: Genotoxicity in mouse L929 cells assessed as induction of DNA damage at 0.5 ug/ml incubated for 1 hr by alkaline comet assay; assay type: toxicity, cell-based; conditions: l929, 1 h; how it was run: as §4
# B16 = assay: Cytotoxicity against mouse B16 cells assessed as reduction in cell growth; assay type: functional, cell-based
# HCT-116 = assay: Cytotoxicity against human HCT116 cells assessed as reduction in cell growth; assay type: functional, cell-based
# MCF7 [22] = assay: Cytotoxicity against human MCF7 cells assessed as reduction in cell growth; assay type: functional, cell-based
# A549 [23] = assay: Cytotoxicity against human A549 cells assessed as reduction in cell growth; assay type: functional, cell-based
# PC-3 = assay: Cytotoxicity against human PC3 cells assessed as reduction in cell growth; assay type: functional, cell-based
# Ovis aries [24] = species: Ovis aries; assay: Inhibition of colchicine binding to sheep brain tubulin assessed as decrease in fluorescence of colchicine-tubulin complex at 1 to 5 uM by fluorescence based assay
# How it was run: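 Purified tubulin (0.25 µM) incubated 1 h at 37 °C with colchicine 0.1, 0.25, 0.5 or 1 µM, then test compound at final 1 or 5 µM. Fluorescence read at ex 360/em 430 nm, corrected for compound background, expressed as F/F0; n=3.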
SMILES,IC50 (A549 [1]) [µM],IC50 (MCF7 [2]),IC50 (SK-OV-3 [3]) [µM],other results
COc1cc(-c2csc(=S)n2-c2ccc(Cl)cc2)cc(OC)c1OC,15.4,16.9 µM,17.7,–
COc1cc(-c2csc(=S)n2Cc2ccc(Cl)cc2)cc(OC)c1OC,6.7,5.9 µM,18.1,"Activity (MCF7 [4]): 17.28%; IC50 (L929 [5]): > 200 µg/mL; hemolysis at 1 h, 10 ug/ml [6]: < 25%; Activity (Erythrocyte): Non-Toxic; Activity (L929 [7]): Toxic; IC50 [8]: 9.97 µg/mL; inhibition (Ovis aries [9]): Dose-dependent effect; Activity (MCF7 [10]): 54.57%; Activity (MCF7 [11]): 22.43%; Activity (MCF7 [12]): 5.72%; viability at 2 µg/mL (SK-OV-3 [13]): 64.1%; Activity (SK-OV-3 [14]): 6.2%; Activity (SK-OV-3 [15]): 13.55%; Activity (SK-OV-3 [16]): 16.12%; viability at 4 µg/mL (SK-OV-3 [17]): 64.1%; Activity (SK-OV-3 [18]): 6.2%; Activity (SK-OV-3 [19]): 15.49%; Activity (SK-OV-3 [20]): 19.9%"
COc1cc(C2(O)CSC(=S)N2Cc2ccc(Cl)cc2)cc(OC)c1OC (stereo not given),11.6,18.8 µM,18.1,–
COc1cc(-n2c(-c3ccc(Cl)cc3)csc2=S)cc(OC)c1OC,–,> 100 µg/mL,–,–
COc1cc(C2(O)CSC(=S)N2Cc2ccccc2)cc(OC)c1OC (stereo not given),12.8,13.4 µM,13.8,–
COc1cc(-c2csc(=S)n2-c2ccc(Cl)c(Cl)c2)cc(OC)c1OC,12.1,9.6 µM,17.9,–
COc1cc(-c2csc(=S)n2Cc2ccc(O)cc2)cc(OC)c1OC,15.6,22 µM,18.7,–
COc1cc(-c2csc(=S)n2Cc2ccc(F)cc2)cc(OC)c1OC,15.8,10 µM,18.6,–
COc1cc([C@@H]2c3cc4c(cc3[C@@H](O[C@@H]3O[C@@H]5CO[C@@H](C)O[C@H]5[C@H](O)[C@H]3O)[C@H]3COC(=O)[C@H]23)OCO4)cc(OC)c1O [ETOPOSIDE],6,5.7 µM,9.2,Activity (L929 [21]): Toxic
COc1cc(C2(O)CSC(=S)N2Cc2ccc(F)cc2)cc(OC)c1OC (stereo not given),21.4,12 µM,12.4,–
COc1cc(C2(O)CSC(=S)N2Cc2ccccc2Cl)cc(OC)c1OC (stereo not given),14.6,12.3 µM,12.1,–
COc1ccc(-c2coc(=O)n2-c2cc(OC)c(OC)c(OC)c2)cc1N,–,–,–,IC50 (B16): 1.1 to 4.3 nM; IC50 (HCT-116): 1.1 to 4.3 nM; IC50 (MCF7 [22]): 1.1 to 4.3 nM; IC50 (A549 [23]): 1.1 to 4.3 nM; IC50 (PC-3): 1.1 to 4.3 nM
COc1cc(-c2csc(=S)n2Cc2ccccc2Cl)cc(OC)c1OC,13.8,2.8 µM,13.5,"Activity (MCF7 [4]): 14.74%; IC50 (L929 [5]): > 200 µg/mL; hemolysis at 1 h, 10 ug/ml [6]: < 25%; Activity (L929 [7]): Non-Toxic; IC50 [8]: 5.14 µg/mL; inhibition (Ovis aries [9]): Dose-dependent effect; inhibition (Ovis aries [24]): Active; Activity (MCF7 [10]): 78.02%; Activity (MCF7 [11]): 7.17%; Activity (MCF7 [12]): 0.07%; viability at 2 µg/mL (SK-OV-3 [13]): 68.9%; Activity (SK-OV-3 [14]): 3.06%; Activity (SK-OV-3 [15]): 15.49%; Activity (SK-OV-3 [16]): 12.57%; viability at 4 µg/mL (SK-OV-3 [17]): 58.9%; Activity (SK-OV-3 [18]): 7.6%; Activity (SK-OV-3 [19]): 19.81%; Activity (SK-OV-3 [20]): 13.72%"
COc1cc(C2(O)CSC(=S)N2C)cc(OC)c1OC (stereo not given),10.2,26.1 µM,13.4,–
COc1cc(-c2csc(=S)n2C)cc(OC)c1OC,17.5,27.7 µM,23.4,–
COc1cc(-c2csc(=S)n2Cc2ccccc2)cc(OC)c1OC,12.1,13.9 µM,17.5,–
